Screens from PubChem BioAssay.
Diaph act CS – compounds boosting diaphorase resazurin reduction – biochemical, uHTS, resorufin fluorescence, counter-screen for diaphorase-coupled primary assays, primary screen. Diaphorase/resazurin coupled assay, 16 min; hits give high values; 1 = vehicle wells, 0 = NADH-free wells. actives 0.005% (n = 190,000). activation factor at 20 µM;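 active = diaphorase activity raised at least twofold by the compound at 20 µM; inactive = activation factor below 2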
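Assay system: Purified diaphorase enzyme from Clostridium kluyveri | Amount: Enzyme 0.07 U/mL final | Dosing: Compound 20 µM once, DMSO 1% | Timing: 16 min reaction at room temperature | Detection: Fluorescence, excitation 544 nm and emission 590 nm | Evaluation: Higher resorufin formation from activation or reduction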
Diaph inh CS – diaphorase inhibitors and chemical oxidizers, primary screen, counter-screen for diaphorase-coupled primary assays, biochemical, uHTS, resorufin fluorescence. actives 0.69% (n = 190,000). diaphorase resazurin-to-resorufin fluorescence, NADH, 16 min; bacterial (C. kluyveri) enzyme, not human. AID 1217, 2008. inhibition, % at 20 µM;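 active = primary screen inhibition at 20 µM above a set limit, cut at about 50% in these data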;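 note: plate controls were DMSO with full reaction for no effect and wells lacking NADH for full effect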
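System: Bacterial diaphorase enzyme (C. kluyveri) | Incubation: 16-min room-temperature incubation before reading | Benchmarks: No-NADH positive control and DMSO neutral control | Measured by: Resorufin fluorescence 544/590 nm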
G6PDH CS – L. mesenteroides G6PDH inhibitors, counter-screen for G6PDH-coupled screening assays, biochemical, Leuconostoc mesenteroides enzyme | glucose-6-phosphate dehydrogenase [Leuconostoc mesenteroides] | Purified L. mesenteroides G6PDH, diaphorase/resazurin coupled fluorescence, 45 min | inhibition, % at 5 µM | actives 0.12% (n = 200,000) | AID 1020, 2008
WT yeast gro inh – growth inhibition of WT strain, primary screen, mitochondrial fusion inhibitor project, WT and mutant strains, chemical genetic; mitochondrial fusion phenotypic screen; inhibition, % at 10 µM; actives 2.1% (n = 190,000); AID 1362, 2008; in the data active = inhibition above about 58%; tested in S. cerevisiae
Lmaj promast – Leishmania major promastigote growth inhibition, primary screen; inhibition, % at 10 µM; Leishmania major promastigotes, resazurin fluorescence viability; actives 9% (n = 200,000); AID 1063, 2008;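 note: promastigotes grown with compound for 44 hours at 28 °C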
* marks the source's active call; other numbers are inactive results; . = not tested or not shown. Rows were chosen to be rich in hits. Some 11% of all compounds tested hit in one or more screens of this group. Cut-off read from the data, not from the text of the source, unless noted: active = inhibition above about 50%; inactive = the rest.

SMILES	Diaph act CS	Diaph inh CS	G6PDH CS	WT yeast gro inh	Lmaj promast
CC(C)c1ccc(CNCc2ccccc2)cc1	1.1	-9.4	6.2	29.9	79.9*
COc1ccccc1N(CC(=O)NCC1CCCO1)C(=O)CCC(=O)Nc1nccs1 (centres undefined)	1	4.4	7.6	-3.8	-8.9
CCc1ccc(CNCc2ccc(F)cc2)cc1	0.9	9.3	2.5	14.1	70.8*
O=C(c1ccccc1)N1CCN(Cc2cccc(Oc3ccccc3)c2)CC1	0.8	18.3	4.7	13.3	-3.7
O=C(NC1CCCCC1)C(c1ccncc1)N(Cc1ccccc1)C(=O)c1ccc(-c2ccccc2)[nH]1 (centres undefined)	0.8	22.9	1.7	27.2	98.8*
O=C(Nc1ccccc1)N(Cc1ccccc1)CC(O)C(F)(F)F (centres undefined)	1	3.7	3.4	19.5	-6.9
CN1CCN(C(=O)CN(c2cc(C(F)(F)F)ccc2Cl)S(C)(=O)=O)CC1	0.9	6.3	4.1	1.6	-4.1
O=C(O)c1ccccc1NC(=S)NC(=O)c1cccc2ccccc12	0.6	40.4	5.2	0.1	-4.6
O=C(NC1CCN(Cc2ccccc2)CC1)c1cncc(Br)c1	0.9	8.2	3.7	10.4	66.9*
COc1ccc(/C=C/C(=O)c2nc3ccccc3n2CC(=O)c2ccc(OC)cc2)cc1	0.8	23.1	0.3	3.5	75.1*
COc1cc(SC)ccc1C(=O)NCCOc1ccc(Cl)cc1	0.8	18.4	-18.8	62.0*	0.2
CC(C)OCCCNC(=O)NC(=O)c1ccc(Cl)cc1	1	-4.4	-0.1	-1.9	-5.1
CN1CCC(Oc2ccccc2Sc2ccccc2)CC1	0.9	11.1	4.1	-4.2	100.3*
CC(=O)Nc1ccc(Nc2ncnc3c2cnn3-c2cccc(C)c2)cc1	0.8	20.7	-52.4	20.9	75.2*
Cc1cc(F)ccc1NC(=O)C1CCCO1 (centres undefined)	0.9	8.5	7.0	-14.1	-1.4
O=C(Nc1cccc2oc(=O)ccc12)c1ccc([N+](=O)[O-])cc1[N+](=O)[O-]	1	4.3	-0.9	-9.9	97.5*
O=C(N/N=C/c1ccc(Br)s1)c1cccc([N+](=O)[O-])c1	0.9	7.5	-0.7	-0.5	19.2
O=C(Oc1c(CN2CCOCC2)cc(Cl)c2cccnc12)c1ccc(F)cc1	0.7	28.2	-25.8	-0.9	100.3*
Cc1ccc(CN2CCSc3ccc(C(=O)NCc4cccnc4)cc32)cc1	0.7	27.3	2.4	36.3	10.2
Cc1nc(N2CCCCC2C)c2c(C)c(C(=O)Nc3ccccc3C(F)(F)F)sc2n1 (centres undefined)	0.8	24.2	3.0	75.3*	30.6
CSc1nc(N(CCO)CCO)c2sc3nc(-c4ccco4)c4c(c3c2n1)CCC4	0.5	53.6*	7.2	12.3	3.3
Cc1cc(C)n(-c2ccc(C(=O)Nc3ccc(C)c(S(=O)(=O)N(C)C)c3)cc2)n1	1	3.0	-13.9	11.9	53.2*
CCc1nn(CCCC(=O)N2CCc3ccccc3C2)c(=O)c2cc3occc3n12	1	-3.2	2.6	22.8	-4.2
Cc1[nH]c(=O)[nH]c(=O)c1S(=O)(=O)N1CCCC(C(=O)N2CCN(c3cccc(C(F)(F)F)c3)CC2)C1 (centres undefined)	0.9	12.8	7.3	-4.9	-5.3
COc1ccc(C(=O)Oc2cc3c4c(c2)C(C)=CC(C)(C)N4C(=O)C3=O)cc1OC	1	-0.8	9.4	11.6	21.6
SMILES	Diaph act CS	Diaph inh CS	G6PDH CS	WT yeast gro inh	Lmaj promast
COc1ccc(C2C(C#N)=C(C)NC3=C2S(=O)(=O)c2ccccc23)cc1 (centres undefined)	0.9	11.3	3.6	58.2*	6.6
Fc1ccc(C(c2nnnn2C2CCCC2)N2CCN(Cc3ccncc3)CC2)cc1 (centres undefined)	0.8	15.4	2.9	2.0	43.4
COc1ccc(CN(CCN(C)C)Cc2ccccc2)c(OC)c1	0.8	20.8	10.9	-0.9	99.8*
CCCn1c(SCC(=O)N2N=C3/C(=C/c4ccc(OC)cc4)CCCC3C2c2ccc(OC)cc2)n[nH]c1=O (centres undefined)	0.8	15.9	-7.8	33.8	91.9*
CCC1CCCCN1S(=O)(=O)c1ccc2c(c1)CCN2C(=O)C1CCC1 (centres undefined)	1	4.9	4.9	3.0	19.6
COc1ccccc1-c1nnc(Nc2nc3c(OC)cccc3s2)o1	0.9	13.5	3.6	8.1	97.9*
O=C(/C(C=Nc1ccc(F)cc1)=C(/O)c1ccco1)C(F)(F)F	1	-0.6	20.7	-7.3	2.3
Cc1ncoc1C(=O)N1CCCC(C(=O)c2ccc(-c3ccccc3)cc2)C1 (centres undefined)	0.9	5.7	4.2	68.3*	-6.8
CCOC(=O)c1ccccc1NC(=O)CN(c1ccc(OCC)cc1)S(C)(=O)=O	.	.	11.8	20.0	27.2
CC(C)CCNC(=O)C(CC(C)C)N(Cc1ccc2c(c1)OCO2)C(=O)c1snc(C(N)=O)c1N (centres undefined)	0.8	23.6	5.8	11.1	92.3*
CCn1c2ccccc2c2cc(NC(=O)CSc3nnc(-c4cccc(OC)c4)n3N)ccc21	0.8	21.6	-78.8	18.1	16.8
Cc1ccc(CCc2nnc(SCC(=O)Nc3cc(Cl)ccc3Cl)n2-c2ccccc2)o1	0.8	22.3	-16.5	60.6*	35.6
Cc1ccc(S(=O)(=O)N(CCC(=O)O)Cc2ccc(Cl)cc2)cc1	1	-1.5	-0.5	11.4	-5.0
C/C(Sc1nnc(Cc2ccccc2)o1)=C(/O)c1ccccc1	0.9	8.7	-1.3	-3.8	9.3
COc1ccc(C)cc1S(=O)(=O)N(C)CC(=O)N1CCC(C(N)=O)CC1	1	-2.0	9.1	-1.0	-2.7
CN(Cc1ccccc1)C(=S)Nc1cccnc1	1	-1.0	7.6	2.0	3.8
COc1ccc(C(C(=O)NC(C)(C)C)N(Cc2cccs2)C(=O)CCC(=O)Nc2cc(C)on2)cc1 (centres undefined)	0.9	11.9	14.1	-19.0	97.0*
CC1CCN(CCOCCOc2ccccc2Br)CC1	0.8	19.8	0.7	-3.2	82.2*
O=C(Cn1cc2c(n1)CCCC2)NC1CCCCCC1	0.9	11.2	-2.2	3.5	-5.4
C=CCN1C(=O)CSc2ccc(C(=O)NCCC3=CCCCC3)cc21	0.7	26.9	-0.3	31.6	75.5*
Clc1ccccc1-c1nnc2sc(C3COc4ccccc4O3)nn12 (centres undefined)	0.9	12.5	-13.8	12.9	-5.3
Cc1c(Cl)cccc1NC(=O)[C@@H](NC(=O)c1ccccc1Cl)C(C)C	0.9	7.2	1.1	7.9	73.3*
Cn1c(NCc2c(O)ccc3ccccc23)nc2ccccc21	0.8	17.6	20.2	59.2	100.4*
Cc1ccc(C(=O)N2CCN(c3ccc([N+](=O)[O-])c(NCc4cccnc4)c3)CC2)cc1	0.7	30.0	5.1	8.1	56.6*
Cc1ccc(OCC(=O)N/N=C/c2cc([N+](=O)[O-])ccc2N2CCCCC2)cc1	1	3.4	-4.9	14.3	96.3*
COc1ccc(C(=O)NCC(c2ccc(F)cc2)N2CCOCC2)cc1S(=O)(=O)N1CCCC1 (centres undefined)	0.9	11.8	10.0	-4.4	-8.1
